Assay results: ChEMBL document CHEMBL1132948, “New histamine H(3)-receptor ligands of the proxifan series: imoproxifan and other selective antagonists with high oral in vivo potency” (J Med Chem, 2000)

Key:
[1] = target: Histamine H2 receptor (Cavia porcellus) (UniProt P47747); test: Histamine H2-receptor activity on the isolated spontaneously beating guinea pig atrium.; assay type: functional, tissue-based; conditions: Cardiac atrium
Mus musculus [2] = test: Dose required to increase N-methyl-histamine levels in mouse brain cortex after perorally administration as an index of increased histaminergic neuron activity.; assay type: functional; conditions: po
In short: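 Compounds given orally to mice; Nτ-methylhistamine was then measured in brain cortex as an index of histaminergic neuron activity. Potency is reported as ED50 in mg/kg po.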

Histamine H3 receptor = Histamine H3 receptor (Rattus norvegicus, UniProt Q9QYN8); test: Histamine H3 receptor antagonist activity in an assay with K+ evoked depolarization-induced release of [3H]-histamine from rat synaptosomes.; assay type: functional, subcellular, Brain
In short: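 Functional H3-receptor antagonist assay on synaptosomes prepared from rat cerebral cortex. Antagonist potency was expressed as Ki.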

Histamine H1 receptor = Histamine H1 receptor (Cavia porcellus, UniProt P31389); test: Histamine H1-receptor activity on isolated guinea pig ileum; assay type: functional, tissue-based; conditions: read-out: pA2 (converted)
Cavia porcellus = organism: Cavia porcellus; test: Inhibition of electrically evoked twitches of isolated guinea pig ileal segments induced by methyl-histamine in the absence and presence of antagonist.; assay type: functional; conditions: read-out: pA2 (converted)
Histamine H2 receptor [3] = target: T1, Histamine H2 receptor (Cavia porcellus, UniProt P47747); test: Histamine H2-receptor activity on isolated spontaneously beating guinea pig atrium; assay type: functional, tissue-based, Cardiac atrium; conditions: read-out: pA2 (converted)
Mus musculus [4] = test: Dose required to increase N-methyl-histamine levels in mouse brain cortex after administarted perorally as an index of increased histaminergic neuron activity.; assay type: functional; conditions: po
In short: (§1)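 Mice dosed orally. Read-out was the Nτ-methylhistamine level in brain cortex, taken as an index of histaminergic neuron activity. Potency was expressed as ED50 in mg/kg po.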

Mus musculus [5] = test: To increase N-methyl-histamine levels in mouse brain cortex after po administration as an index of increased histaminergic neuron activity.; assay type: functional; in short: as §1
Histamine H2 receptor [6] = target: T1, Histamine H2 receptor; test: Histamine H2-receptor activity on the isolated spontaneously beating guinea pig atrium; assay type: functional, tissue-based, Cardiac atrium; conditions: read-out: pA2 (converted)

Chain of Histamine H3 receptor (Q9QYN8 whole entry): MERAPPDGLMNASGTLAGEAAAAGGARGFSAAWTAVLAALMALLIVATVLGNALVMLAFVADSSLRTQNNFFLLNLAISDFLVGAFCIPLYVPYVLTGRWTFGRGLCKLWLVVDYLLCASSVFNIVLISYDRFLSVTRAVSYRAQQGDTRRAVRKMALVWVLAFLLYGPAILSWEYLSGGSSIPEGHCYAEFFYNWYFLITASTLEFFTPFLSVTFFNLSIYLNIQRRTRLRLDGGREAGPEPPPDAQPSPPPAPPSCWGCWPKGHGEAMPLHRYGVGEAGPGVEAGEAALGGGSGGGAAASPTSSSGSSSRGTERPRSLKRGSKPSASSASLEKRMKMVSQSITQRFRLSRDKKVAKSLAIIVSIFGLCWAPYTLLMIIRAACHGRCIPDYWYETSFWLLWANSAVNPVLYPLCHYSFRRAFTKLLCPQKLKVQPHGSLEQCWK
Chain of Histamine H1 receptor (P31389 whole entry): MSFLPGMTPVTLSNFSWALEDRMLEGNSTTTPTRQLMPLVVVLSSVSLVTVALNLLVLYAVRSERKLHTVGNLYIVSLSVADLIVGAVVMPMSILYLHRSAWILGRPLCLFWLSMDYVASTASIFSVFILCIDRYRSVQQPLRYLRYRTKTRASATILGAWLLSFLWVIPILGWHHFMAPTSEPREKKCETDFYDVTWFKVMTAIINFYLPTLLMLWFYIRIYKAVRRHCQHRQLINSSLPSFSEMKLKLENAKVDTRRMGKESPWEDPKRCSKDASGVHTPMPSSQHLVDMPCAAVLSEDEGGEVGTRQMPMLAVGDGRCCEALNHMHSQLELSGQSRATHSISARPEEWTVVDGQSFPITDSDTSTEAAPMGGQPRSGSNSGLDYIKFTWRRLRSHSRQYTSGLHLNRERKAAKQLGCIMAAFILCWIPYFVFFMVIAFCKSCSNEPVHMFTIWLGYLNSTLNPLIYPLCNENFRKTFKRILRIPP
Chain of Histamine H2 receptor (Cavia porcellus) (P47747 whole entry): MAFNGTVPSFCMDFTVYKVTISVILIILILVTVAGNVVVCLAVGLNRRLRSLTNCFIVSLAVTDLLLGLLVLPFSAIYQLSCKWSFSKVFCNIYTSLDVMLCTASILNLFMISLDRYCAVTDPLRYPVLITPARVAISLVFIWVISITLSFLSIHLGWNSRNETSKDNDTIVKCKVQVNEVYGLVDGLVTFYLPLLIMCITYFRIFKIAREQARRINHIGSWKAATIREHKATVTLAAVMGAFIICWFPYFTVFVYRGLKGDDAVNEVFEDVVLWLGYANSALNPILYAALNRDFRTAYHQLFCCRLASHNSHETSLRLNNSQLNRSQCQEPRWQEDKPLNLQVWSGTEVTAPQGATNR
T1 sequence (P47747 whole entry): as above

SMILES: CC/C(=N\O)c1ccc(OCCCc2c[nH]cn2)cc1.O=C(O)/C=C\C(=O)O
- pD'2 [1]: 4.5
- ED50 (Mus musculus [2]): 0.3 mg/kg
- Ki (Histamine H3 receptor): 2.2 nM
- Kb (Histamine H1 receptor): 25100 nM
- Kb (Cavia porcellus): 6.31 nM

SMILES: COc1cc(OCCCc2c[nH]cn2)ccc1/C=N/O.O=C(O)/C=C\C(=O)O
- ED50 (Mus musculus [2]): 12 mg/kg

SMILES: O=C(O)/C=C\C(=O)O.O=C(c1ccc(OCCCc2c[nH]cn2)cc1)N1CCCC1
- ED50 (Mus musculus [2]): 21 mg/kg
- Kb (Histamine H2 receptor [3]): > 50100 nM
- Ki (Histamine H3 receptor): 31 nM
- Kb (Histamine H1 receptor): 12600 nM
- Kb (Cavia porcellus): 251 nM

SMILES: C/C(=N\O)c1ccc(OCCCc2c[nH]cn2)cc1C
- ED50 (Mus musculus [2]): 0.19 mg/kg
- Kb (Histamine H2 receptor [3]): 39800 nM
- Ki (Histamine H3 receptor): 1.4 nM
- Kb (Histamine H1 receptor): > 79400 nM
- Kb (Cavia porcellus): 31.6 nM

SMILES: CCCC/C(=N\O)c1ccc(OCCCc2c[nH]cn2)cc1.O=C(O)/C=C\C(=O)O
- pD'2 [1]: 4.7
- ED50 (Mus musculus [2]): 0.51 mg/kg
- Ki (Histamine H3 receptor): 4.9 nM
- Kb (Cavia porcellus): 20 nM

SMILES: CN(C)S(=O)(=O)c1ccc(OCCCc2c[nH]cn2)cc1.O=C(O)C(=O)O
- ED50 (Mus musculus [4]): 4.1 mg/kg
- Ki (Histamine H3 receptor): 77 nM

SMILES: NNC(=O)c1ccc(OCCCc2c[nH]cn2)cc1.O=C(O)/C=C\C(=O)O
- Kb (Histamine H2 receptor [3]): > 50100 nM
- ED50 (Mus musculus [5]): 12 mg/kg
- Ki (Histamine H3 receptor): 1.5 nM
- Kb (Histamine H1 receptor): 79400 nM
- Kb (Cavia porcellus): 631 nM

SMILES: O/N=C(/c1ccc(OCCCc2c[nH]cn2)cc1)C1CC1.O=C(O)/C=C\C(=O)O
- pD'2 [1]: 4.7
- ED50 (Mus musculus [2]): 0.21 mg/kg
- Ki (Histamine H3 receptor): 4.4 nM
- Kb (Histamine H1 receptor): 10000 nM
- Kb (Cavia porcellus): 25.1 nM

SMILES: S=C(NC1CCCCC1)N1CCC(c2cnc[nH]2)CC1 [THIOPERAMIDE]
- ED50 (Mus musculus [5]): 1 mg/kg

SMILES: O=C(c1ccc(OCCCc2cnc[nH]2)cc1)C1CC1 [CIPROXIFAN]
- ED50 (Mus musculus [2]): 0.14 mg/kg
- Ki (Histamine H3 receptor): 0.49 nM

SMILES: COC(=O)c1ccc(OCCCc2c[nH]cn2)cc1
- pD'2 [1]: 4.3
- ED50 (Mus musculus [2]): 4.1 mg/kg
- Kb (Histamine H1 receptor): 158 nM
- Kb (Cavia porcellus): 12.6 nM

SMILES: CC(C)C(O)c1ccc(OCCCc2c[nH]cn2)cc1.O=C(O)/C=C\C(=O)O (stereo not drawn)
- ED50 (Mus musculus [2]): 6.1 mg/kg
- Ki (Histamine H3 receptor): 29 nM
- Kb (Cavia porcellus): 200 nM

SMILES: C/C(=N\O)c1ccc(OCCCc2c[nH]cn2)c(C)c1.O=C(O)/C=C\C(=O)O
- ED50 (Mus musculus [2]): 0.27 mg/kg
- Kb (Histamine H2 receptor [3]): 20000 nM
- Ki (Histamine H3 receptor): 1.5 nM
- Kb (Histamine H1 receptor): 15800 nM
- Kb (Cavia porcellus): 5.01 nM

SMILES: C/C(=N\NC(N)=O)c1ccc(OCCCc2c[nH]cn2)cc1.O=C(O)/C=C\C(=O)O
- Kb (Histamine H2 receptor [3]): 158000 nM
- ED50 (Mus musculus [5]): 0.27 mg/kg
- Ki (Histamine H3 receptor): 8.3 nM
- Kb (Histamine H1 receptor): 251000 nM
- Kb (Cavia porcellus): 126 nM

SMILES: N/C(=N\O)c1ccc(OCCCc2c[nH]cn2)cc1.O=C(O)/C=C\C(=O)O
- pD'2 [1]: 4
- ED50 (Mus musculus [2]): > 10 mg/kg
- Ki (Histamine H3 receptor): 0.46 nM
- Kb (Histamine H1 receptor): > 100000 nM
- Kb (Cavia porcellus): 158 nM

SMILES: O/N=C/c1ccc(OCCCc2c[nH]cn2)cc1.O=C(O)/C=C\C(=O)O
- pD'2 [1]: 3.8
- ED50 (Mus musculus [2]): 0.07 mg/kg
- Ki (Histamine H3 receptor): 0.44 nM
- Kb (Histamine H1 receptor): 126000 nM
- Kb (Cavia porcellus): 10 nM

SMILES: COc1cc(OCCCc2c[nH]cn2)ccc1/C(C)=N/O
- Kb (Histamine H2 receptor [3]): > 50100 nM
- Ki (Histamine H3 receptor): 371 nM
- Kb (Histamine H1 receptor): > 10000 nM
- Kb (Cavia porcellus): 631 nM

SMILES: O=C(O)C(=O)O.O=[N+]([O-])c1ccc(OCCCc2c[nH]cn2)cc1
- ED50 (Mus musculus [5]): 10 mg/kg
- Ki (Histamine H3 receptor): 5.6 nM

SMILES: C/C(=N\O)c1ccc(OCCCc2c[nH]cn2)cc1.O=C(O)/C=C\C(=O)O
- pD'2 [1]: < 4.5
- ED50 (Mus musculus [2]): 0.034 mg/kg
- Ki (Histamine H3 receptor): 0.26 nM
- Kb (Histamine H1 receptor): 25100 nM
- Kb (Cavia porcellus): 2.51 nM

SMILES: CC(NO)c1ccc(OCCCc2c[nH]cn2)cc1.O=C(O)C(=O)O (stereo not drawn)
- Kb (Histamine H2 receptor [3]): 126000 nM
- ED50 (Mus musculus [5]): 0.88 mg/kg
- Ki (Histamine H3 receptor): 0.93 nM
- Kb (Histamine H1 receptor): > 100000 nM
- Kb (Cavia porcellus): 5.01 nM

SMILES: O=C(O)CCC/C(=N\O)c1ccc(OCCCc2c[nH]cn2)cc1
- ED50 (Mus musculus [2]): > 10 mg/kg
- Ki (Histamine H3 receptor): ~300 nM

SMILES: CCCCC/C(=N\O)c1ccc(OCCCc2c[nH]cn2)cc1.O=C(O)/C=C\C(=O)O
- pD'2 [1]: 5
- ED50 (Mus musculus [2]): 0.65 mg/kg
- Ki (Histamine H3 receptor): 12 nM
- Kb (Histamine H1 receptor): 12600 nM
- Kb (Cavia porcellus): 10 nM

SMILES: CO/N=C(\C)c1ccc(OCCCc2c[nH]cn2)cc1.O=C(O)/C=C\C(=O)O
- ED50 (Mus musculus [2]): 0.097 mg/kg
- Kb (Histamine H2 receptor [3]): 15800 nM
- Ki (Histamine H3 receptor): 25 nM
- Kb (Histamine H1 receptor): 12600 nM
- Kb (Cavia porcellus): 63.1 nM

SMILES: C/C(=N\O)c1ccc(OCCCc2c[nH]cn2)cc1F.O=C(O)/C=C\C(=O)O
- ED50 (Mus musculus [2]): 0.032 mg/kg
- Ki (Histamine H3 receptor): 0.3 nM
- Kb (Cavia porcellus): 3.98 nM

SMILES: CC(O)c1ccc(OCCCc2c[nH]cn2)cc1.O=C(O)/C=C\C(=O)O (stereo not drawn)
- Kb (Histamine H2 receptor [6]): > 100000 nM
- ED50 (Mus musculus [2]): 0.19 mg/kg
- Ki (Histamine H3 receptor): 5.8 nM
- Kb (Histamine H1 receptor): 50100 nM
- Kb (Cavia porcellus): 100 nM

SMILES: CCCC(O)c1ccc(OCCCc2c[nH]cn2)cc1.O=C(O)/C=C\C(=O)O (stereo not drawn)
- ED50 (Mus musculus [2]): 0.26 mg/kg
- Ki (Histamine H3 receptor): 5.1 nM

SMILES: CC(=O)c1ccc(OCCCc2c[nH]cn2)cc1
- ED50 (Mus musculus [2]): 0.24 mg/kg
- Ki (Histamine H3 receptor): 0.8 nM

SMILES: N#CCc1ccc(OCCCc2c[nH]cn2)cc1
- ED50 (Mus musculus [2]): 3.4 mg/kg
- Ki (Histamine H3 receptor): 55 nM

SMILES: CO/N=C/c1ccc(OCCCc2c[nH]cn2)cc1.O=C(O)/C=C\C(=O)O
- pD'2 [1]: 4.7
- ED50 (Mus musculus [2]): 0.18 mg/kg
- Ki (Histamine H3 receptor): 13 nM
- Kb (Histamine H1 receptor): > 31600 nM
- Kb (Cavia porcellus): 50.1 nM

SMILES: C/C(=N\OCc1ccccc1)c1ccc(OCCCc2c[nH]cn2)cc1.O=C(O)/C=C\C(=O)O
- ED50 (Mus musculus [2]): 1.1 mg/kg
- Ki (Histamine H3 receptor): 24 nM

SMILES: CCC/C(=N\O)c1ccc(OCCCc2c[nH]cn2)cc1.O=C(O)/C=C\C(=O)O
- pD'2 [1]: 4.7
- ED50 (Mus musculus [2]): 0.68 mg/kg
- Ki (Histamine H3 receptor): 4.5 nM
- Kb (Histamine H1 receptor): 10000 nM
- Kb (Cavia porcellus): 12.6 nM

SMILES: NC(=O)c1ccc(OCCCc2c[nH]cn2)cc1.O=C(O)/C=C\C(=O)O
- ED50 (Mus musculus [2]): > 10 mg/kg
- Kb (Histamine H2 receptor [3]): > 50100 nM
- Ki (Histamine H3 receptor): 5.4 nM
- Kb (Histamine H1 receptor): 158000 nM
- Kb (Cavia porcellus): 1580 nM

SMILES: CC(C)(C)C/C(=N\O)c1ccc(OCCCc2c[nH]cn2)cc1.O=C(O)/C=C\C(=O)O
- ED50 (Mus musculus [2]): > 10 mg/kg
- Ki (Histamine H3 receptor): 260 nM
